Phagocytosis inh: inhibitors of macrophage phagocytosis, primary screen, imaging, J774A.1 cells, IgG beads; inhibition, % at 5 µM; 110,000 compounds, 0.07% hits; J774A.1 macrophage IgG-bead phagocytosis;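 active = inhibition above the mean of the plate negative controls plus 5 SD, cut at about 13% in these data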;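 note: phagocytic index as fraction of beads internalized from green versus red external bead signal; plate controls were DMSO negative control for no effect and cytochalasin-D positive control for full effect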
Yeast lifespan up: compounds extending yeast replicative lifespan, primary screen, S. cerevisiae, OD615; inhibition of the nicotinamide effect, % at 10 µM; 130,000 compounds, 0.68% hits; S. cerevisiae growth with nicotinamide; deaD strain in restrictive glucose medium;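 active = inhibition above a set limit, placed 3 SD over the median of all compounds, cut at about 26% in these data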;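 note: 0% = nicotinamide-treated wells and 100% = cells grown without nicotinamide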
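System: DeaD-strain S. cerevisiae / Buffer or medium: CSMM-D, restrictive glucose (dextrose) synthetic minimal medium / Probe or stimulus: nicotinamide, 1.5 mM, co-present with compound / Compound: one concentration, 10 µM, DMSO 0.25% / Incubation: 48 h compound exposure at 30 °C, humidified / Technique: optical density (absorbance) at 615 nm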
MRP1 act: H69AR viability gain despite doxorubicin, primary screen, MRP-1 activator project, H69AR cells, CellTiter-Glo. viability rescue. 140,000 compounds, 0.61% hits. viability increase, % at 10 µM;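 active = viability gain under doxorubicin at or above a set limit, the compound median plus 3 SD, cut at about 4.7% in these data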;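 note: MRP-1 overexpressing cells given doxorubicin 25 µM after compound pretreatment; 18-22 h compound pretreatment then 72 h with doxorubicin before readout; 0% = doxorubicin-only wells and 100% = vehicle-treated cells without doxorubicin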
SDO1 yeast rescue: growth rescue of sdo1-depleted yeast, primary screen, S. cerevisiae, bone marrow failure model. S. cerevisiae sdo1-depleted JHY4D growth rescue, OD600 30 h; hits give high values; pdr5 snq2 efflux-pump mutant strain. 140,000 compounds, 0.21% hits. z-score at 10 µM. AID 817, 2007;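 active = z-score above 3 at both the 24 hr and the 30 hr optical density reads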;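 note: z-score against mean and SD of all compound wells on the same plate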
Yeast growth inh: growth inhibitors of yeast BB579 in restrictive medium, primary screen, yeast lifespan-shortening project, S. cerevisiae. OD615, 48 h. inhibition, % at 10 µM. 140,000 compounds, 0.51% hits;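 active = inhibition above a set limit, 3 SD over the mean compound inhibition, cut at about 44% in these data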
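Assay system – yeast BB579 (DeaD) · Dosing – single compound dose of 10 µM, 0.25% DMSO final · Detection – OD615 turbidity measurement · Buffer or medium – CSMM-D restrictive synthetic medium containing dextrose (glucose) · Benchmarks – positive control amphotericin B 10 µg/mL · Incubation – 48 h exposure, 30 °C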
MRP reversal: reversal of MRP1-mediated doxorubicin resistance, primary screen, H69AR cells, doxorubicin co-treatment | H69AR cells + 2 uM doxorubicin, CellTiter-Glo, 72 h | differential viability (reversal), % at 10 µM | 85,000 compounds, 0.04% hits | AID 602, 2007;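 active = viability drop by adding the cancer drug above about 55%, with treated viability meeting a 40% cutoff, limit read from the data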;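 note: viability without doxorubicin minus viability with 2 µM doxorubicin for each compound; larger differential means the compound sensitizes cells more to doxorubicin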
Starred values were filed as active, the others as inactive; nt = not tested or not shown; + = active, no number; [ ] = another dose, or the depositor's remark. Rows were chosen to be rich in hits. Some 2.1% of all compounds tested hit in one or more screens of this group.

SMILES | Phagocytosis inh | Yeast lifespan up | MRP1 act | SDO1 yeast rescue | Yeast growth inh | MRP reversal
Cc1cccc(C(=O)NC(=S)NNC(=O)c2cccs2)c1 | -1 | 10 | -2 | -0.32 | 49* | nt
O=C(Nc1ccccc1O)c1ccc(Cl)cc1 | -1 | -24 | -6 | 0.45 | -25 | -11
CC(C)C(c1nnnn1Cc1ccccc1)N1CCN(Cc2ccc3c(c2)OCO3)CC1 (configuration not stated) | 1 | 65* | 0 | -1.1 | 4 | -5
CCn1c2ccccc2c2cc(NC(=O)c3cccc(OC)c3)ccc21 | 0 | -15 | -1 | -1 | -107 | nt
Cc1nc2c(c(C)c1C#N)C(=O)c1ccccc1-2 | nt | -7 | -1 | -0.26 | 64* | nt
Cc1c(NC(=O)Nc2ccc3c(c2)OCO3)c(=O)n(-c2ccccc2)n1C | -1 | -9 | -1 | 0.5 | -54 | 9
CCSCCOC(=O)C1=C(C)N(C)C(=O)NC1c1cc(OC)ccc1OC (configuration not stated) | -1 | -7 | -1 | -0.46 | -22 | -3
CCOC(=O)N1CCC(Nc2c(Nc3ccc(C)c(C)c3)c(=O)c2=O)CC1 | 0 | 1 | -5 | 0.82 | -38 | 65*
CCN(CC)c1ccc(/C=C2\CCC(/C=C(\C#N)C(=O)Nc3ccccc3F)=C2N2CCOCC2)cc1 | +[fluoresces] | -1 | -3 | 0.91 | -63 | nt
Cc1cc(NC(=O)CN2C(=O)S/C(=C\c3ccccc3)C2=O)no1 | nt | -1 | 5.1* | -0.66 | -5 | nt
COc1ccc2c(Cl)c(C(=O)NCCCn3ccnc3)sc2c1 | -5 | -18 | -3 | 0.12 | -1 | 79*
Cc1ccccc1OCC(=O)NNC(=S)NC(=O)c1ccccc1[N+](=O)[O-] | nt | 1 | -3 | 1 | -36 | nt
Cc1cc(C)cc(OCC(=O)NCc2nc(-c3ccccc3)no2)c1 | 23* | -21 | -3 | -1.3 | -52 | -26
COc1ccc(/C=N/Nc2cc(C)nc(-n3nc(C)cc3C)n2)cc1 | -11 | -10 | 9.1* | -1.1 | -36 | nt
Oc1ccccc1N=Cc1sc2ccccc2c1Cl | -17 | 1 | -5 | 0.16 | 16 | nt
Cc1nc(NC(=S)NC(=O)c2ccccc2)sc1C(=O)N(C)C | 0 | -16 | 7.7* | 1.5 | -25 | nt
Cn1c(N)c(S(=O)(=O)c2ccc(Br)cc2)c2nc3ccccc3nc21 | 1 | -25 | -2 | 0.94 | -33 | 0
CCOC(=O)/C(=C\c1cn(C)c2ccccc12)[N+](=O)[O-] | -3 | 44* | -2 | -0.61 | -15 | nt
CC(C(=O)Nc1ccccn1)N1C(=O)C2C3C=CC(C3)C2C1=O (configuration not stated) | 0 | 4 | -1 | -0.15 | -46 | 3
O=C(CSc1nc(N2CCCCC2)nc(N2CCCCC2)n1)Nc1nccs1 | 2 | -5 | -2 | 0.06 | -14 | 3
COC(=O)CCS(=O)(=O)c1nc(-c2ccccc2)cc(C(F)(F)F)n1 | 0 | 77* | -2 | -0.32 | -8 | 0
O=C(NCCCN1CCOCC1)C1CC(=O)N(C2CCCCC2)C1 (configuration not stated) | 2 | -14 | -1 | -0.08 | 10 | -4
CC(C)(C)C(=O)Nc1ccc(C(=O)Nc2cccnc2)cc1 | 0 | -8 | 1 | 1.2 | -26 | -15
COc1cccc(-n2nnnc2SCC(=O)Nc2ccc(C(C)=O)cc2)c1 | nt | nt | 2 | -0.53 | -28 | 10
COc1ccc(OC)c(-c2cc(C(=O)N3CCN(c4ncccn4)CC3)c3ccccc3n2)c1 | nt | -18 | -6 | -0.23 | -52 | 1
CCOC(=O)C1CCCN(Cc2ccc(OC)cc2OC)C1 (configuration not stated) | 0 | 2 | 30* | 0.91 | -27 | 0
Cc1cccc(NC(=O)C2c3ccccc3C(=O)N3CCc4ccccc4C23)n1 (configuration not stated) | -1 | -4 | 0 | 0.55 | -17 | 5
COc1ccc(/C=C2/SC(=O)N(NS(=O)(=O)c3ccccc3)C2=S)cc1OC | -1 | 32* | -2 | -0.04 | 12 | -7
